Compound activity (PubChem BioAssay)
TRAIL sens C8 – caspase-8 TRAIL sensitization; NB7+C8 cells + TRAIL, ATPlite viability luminescence; inhibition (viability loss, TRAIL sensitization), % at 10 µM; 1% of 360,000 active;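 active = compounds causing at least 50% loss of cell viability in the single-dose screen, relative to plate controls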
FLuc act counter – affects firefly luciferase, flagging false hits in luciferase stimulation screens; P08659; ATPlite luciferase biochemical, luminescence, 10 min; 0 = ATP-free wells, 1 = DMSO control; activation factor at 10 µM; 200,000 tested, under 10 active; AID 1027;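 active = luciferase activation factor, scaled between plate controls, of at least 2 with compound at 10 µM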
Target sequence (P08659 whole entry, looked up): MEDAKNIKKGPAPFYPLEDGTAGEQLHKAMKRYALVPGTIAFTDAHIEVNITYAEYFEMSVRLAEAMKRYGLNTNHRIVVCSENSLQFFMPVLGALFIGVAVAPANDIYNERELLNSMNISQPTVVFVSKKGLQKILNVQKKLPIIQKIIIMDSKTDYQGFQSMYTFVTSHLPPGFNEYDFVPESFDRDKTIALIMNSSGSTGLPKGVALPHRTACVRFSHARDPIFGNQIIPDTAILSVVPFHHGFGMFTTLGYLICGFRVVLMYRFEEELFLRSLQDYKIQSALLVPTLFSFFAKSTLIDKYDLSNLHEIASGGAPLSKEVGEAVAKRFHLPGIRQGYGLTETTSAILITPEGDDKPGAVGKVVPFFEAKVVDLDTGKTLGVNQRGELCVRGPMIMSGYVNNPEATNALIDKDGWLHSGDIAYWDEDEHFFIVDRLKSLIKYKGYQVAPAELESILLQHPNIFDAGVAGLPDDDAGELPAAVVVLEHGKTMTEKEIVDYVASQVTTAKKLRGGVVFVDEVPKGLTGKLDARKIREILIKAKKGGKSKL
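Material: Luciferase/luciferin reagent mix | Doses: Test compounds dosed from 2 mM stocks in 100% DMSO | Timing: 10 min incubation after luciferase reagent addition, room temperature | Measured by: Luminescence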
iPSC survival up – increases survival of single human iPS cells; 0.044% of 360,000 active; survival enhancement, % at 20 µM; hiPSC single-cell survival, ATPlite luminescence; 100% = ROCK inhibitor wells, 0% = DMSO; AID 602274; in the data active = survival enhancement above about 18%;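 also: cells exposed to compounds for 16 hours before the ATP read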
FLuc inh counter – inhibits firefly luciferase, flagging false hits in luciferase inhibition screens; ATPLite firefly luciferase biochemical luminescence, 10 min; 1.5% of 200,000 active; AID 1006; P08659; inhibition, % at 10 µM;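 active = inhibition above about 50% when tested at 10 µM, limit read from the data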
MIN6 prolif – inducers of beta-cell replication in MIN6 cells; MIN6 cells proliferation, ATPlite luminescence, 48 h; cells starved in 0.2% serum; 100% = growth in 10% serum; proliferation, % at 10 µM; 0.29% of 330,000 active; AID 2380;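 active = compounds whose signal lies at least 3.5 SD above the mean of all wells on their plate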
PPC-1+TRAIL kill – kills PPC-1 cancer cells in the presence of TRAIL | cell killing (% activity), % at 4 µM or 5 µM | 0.41% of 220,000 active | AID 1443 | PPC-1 cells + TRAIL, ATPLite viability luminescence;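 active = cell killing above 50% in the first pass at 4 µM, then a duplicate retest at 5 µM averaging 50% or more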
Numbers stand for hits; - = inactive; . = no result given; ! = a repeat was not active. Compounds with a hit are over-represented: about 1.8% of the library has one in this group of screens.

SMILES	TRAIL sens C8	FLuc act counter	iPSC survival up	FLuc inh counter	MIN6 prolif	PPC-1+TRAIL kill
CC(C)c1ccc(-n2nc3ccc(N)cc3n2)cc1	67.6	-	-	87.3	-	-
CC1(C)N=C(N)N=C(N)N1c1cccc(C#N)c1	82	.	-	.	.	.
O=C(COc1ccc(/C=N/NC(=O)c2cc3ccccc3o2)cc1Br)Nc1ccccc1	59	-	-	-	-	-
CC(=O)Nc1ccc(-c2ccnc3c2CC(C)(C(=O)NCc2cccc(Cl)c2)O3)cc1 (centres undefined)	-	.	-	.	.	.
O=C(OCC(=O)c1ccc(Cl)s1)c1cnccn1	-	.	-	.	-	.
Cc1cccc(C2(c3cccc(C)c3)CC2C(=O)Nc2ccc([N+](=O)[O-])cc2O)c1 (centres undefined)	-	-	-	-	-	-
O=C1CCC(=O)N1c1ccc(-c2nc3ccccc3s2)cc1	77.7	-	-	87.6	-	-
N/C(=N\OC(=O)c1ccco1)c1ccccn1	-	-	-	55.1	-	-
O=[N+]([O-])c1ccc(S(=O)(=O)Nc2nnc(C(F)(F)F)s2)cc1	-	.	-	.	-	.
O=C(CSc1ccc(-c2ccco2)nn1)c1ccccc1	-	-	-	-	-	-
O=C(CC1CC1)Nc1ccc2c(c1)[C@@H]1C[C@H](CC(=O)NC3CCCC3)O[C@@H](CO)[C@@H]1O2	-	.	-	.	.	.
Clc1ccc(OCCSc2ncccn2)c(Br)c1	-	-	-	54.2	-	-
O=C(CC(Nc1ccc(Cl)cc1)C(=O)O)c1ccccc1 (centres undefined)	62	-	-	69	-	-
Cc1ccc(C=Nc2ccc(N(C)C)cc2)o1	-	-	-	76.4	-	-
Cc1ccc(C#N)c(SCc2nnc(-c3ccc(Cl)cc3)o2)n1	82	-	-	60	-	64
CC1(Oc2cccc(F)c2)CCN(Cc2csc3ccccc23)C1 (centres undefined)	-	.	-	.	.	.
COc1ccc(C(=O)Nc2cccc3c2CCCC3)cc1OC	-	.	-	.	-	.
Cc1ccc(-c2cc(-c3ccccc3)nc(NN)n2)cc1	-	.	-	.	-	.
Cc1ccc(S(=O)(=O)N(CC(O)CN2C(=O)NC(C)(C)C2=O)c2cccc(C)c2)cc1 (centres undefined)	-	.	-	.	-	-
COc1cccc(OCc2nc3ccccc3[nH]2)c1	-	-	-	51.5	-	-
Cc1ccc(/C(N)=N/OC(=O)C23CC4CC(CC(C4)C2)C3)cc1	88	-	-	-	-	-
COc1cccc(OCc2nc3ncc(Br)cc3[nH]2)c1	-	-	-	-	-	-
Cc1ccc(C(=O)NNC(=S)NC(=O)c2ccco2)cc1	-	-	-	-	-	-
CC1CC(C)(C)CC2(C1)NC(=O)N(CC(=O)OCC(=O)Nc1cc(S(=O)(=O)N3CCCCC3)ccc1Cl)C2=O (centres undefined)	-	.	-	.	.	.
Cc1ccc(SCc2nc3ccccc3[nH]2)cc1	-	-	-	53.7	-	-
SMILES	TRAIL sens C8	FLuc act counter	iPSC survival up	FLuc inh counter	MIN6 prolif	PPC-1+TRAIL kill
COc1ccc(N2CCN(S(=O)(=O)CCNC(=O)c3cccs3)CC2)cc1	-	.	-	.	-	.
COc1ccc(C(=O)O/N=C(\C)c2nccs2)cc1	-	-	-	91.7	-	-
Cc1ccc(C(=O)/C=C/Nc2ccccc2C(N)=O)o1	-	-	-	62.7	-	-
Cc1ccccc1C(=O)N1CCN(c2ccc([N+](=O)[O-])c(N3CCOCC3)c2)CC1	-	-	-	-	-	-
COCCCNC(=O)Cn1cnc(C(=O)Nc2ccc(C)c(C)c2)n1	-	.	-	.	.	.
CN1C(=CC=C2C=C(I)C(=O)C(I)=C2)C(C)(C)c2ccccc21	-	.	-	.	.	50
COc1cccc(C(=O)COc2ccc(NC(=O)c3ccccc3)cc2)c1	-	.	-	.	-	.
CCc1cc2c(N=Nc3c(O)[nH]c4ccccc34)ncnc2s1	-	-	-	-	-	-
Cc1ccc(/C(N)=N/OC(=O)c2ccco2)cc1	-	-	-	59.9	-	-
COc1cc(NC(=O)Cn2ncc(Cl)c(Cl)c2=O)c(C)cc1[N+](=O)[O-]	93	-	-	-	.	-
COC(=O)[C@]1(Cc2ccccc2)N[C@H](CN(C)C(=O)Nc2ccccc2)[C@@H]2C(=O)N(C)C(=O)[C@@H]21	-	.	28.5	.	-	.
O=C(Nc1cccc(-c2ccc(N3CCCCC3)nn2)c1)c1ccco1	81	.	-	.	-	.
Cn1cccc1/C=N/n1c(-c2ccc(C(C)(C)C)cc2)n[nH]c1=S	53.8	-	-	-	-	-
COc1ccc(C(=O)NCC(=O)N/N=C(\C)c2ccco2)cc1OC	-	.	-	.	-	-
O=C1C(SCCO)=C(SCCO)C(=O)c2ccccc21	-	.	-	.	-	.
O=C(/C=C/c1ccco1)Nc1cccc(NC(=O)/C=C/c2ccco2)n1	-	-	-	52	-	-
Cc1ccc(C(=O)c2cc3ccccc3o2)cc1	-	-	-	57	-	-
COc1cccc(C(NC(C)=O)c2nc(-c3ccoc3)cs2)c1 (centres undefined)	-	.	-	.	.	.
NC(=O)c1ccccc1NC(=O)/C=C/c1cccc(Cl)c1	-	-	-	56	-	-
O=C(COc1cc(F)ccc1[N+](=O)[O-])NCC1CCCO1 (centres undefined)	-	.	-	.	-	.
Clc1ccc(CNc2nc(N3CCOCC3)nc(N3CCOCC3)n2)cc1	-	-	-	-	-	-
Cc1ccc(C(=O)Nc2ccc(Cl)cn2)cc1	62	-	-	74	-	-
CCCCc1c(C)c(C#N)c2nc3ccccc3n2c1Cl	.	-	.	-	.	-
CC1(C(=O)NS(=O)(=O)c2ccc(Cl)cc2)CCN1C(=O)CC1CC1 (centres undefined)	-	.	-	.	.	.
Cc1ccc(C(=O)N/N=C\c2ccc[nH]2)cc1[N+](=O)[O-]	85.8	-	-	-	-	-
SMILES	TRAIL sens C8	FLuc act counter	iPSC survival up	FLuc inh counter	MIN6 prolif	PPC-1+TRAIL kill
Cc1ccc2cc([N+](=O)[O-])ccc2n1	-	.	-	.	-	-
Cc1c(Cl)cccc1NC(=S)Nc1ccc2[nH]c(=O)[nH]c2c1	-	.	-	.	-	-
CC(C)(C)n1cnc2cc(NC(=O)c3cccs3)ccc21	-	-	-	71	-	-
CC(C)n1cnc2cc(NCc3nc4ccccc4n3C)ccc21	-	-	-	54	-	-
Cc1nc(NC(=S)NC(=O)c2cccs2)ccc1Br	-	-	-	58	-	-
Cc1ccc2c(c1)N(CC(=O)NCCc1ccccc1)C(=O)c1cccnc1O2	-	.	-	.	-	.
C=CCN=c1scc(-c2ccccc2)n1/N=C/c1ccccn1	53!	-	-	-	-	-
O=C(COC(=O)c1cccnc1Cl)c1ccc(OC(F)F)cc1	-	-	-	54	-	-
